{
  "source": "paper PMC3151333",
  "about": "(Cancer prevention research (Philadelphia, Pa.), 2011)",
  "key": {"[1]": {"test": "LC-MS/MS determination of protocatechuic acid", "type": "in vivo, human", "settings": "for donors whose saliva contained detectable PCA: final (240 minute) time point, 0.2 ng/ml detection limit"}, "β-glucosidase": {"system": "β-glucosidase", "type": "biochemical, human", "settings": "0.12% in PBS, 3 minute rinse"}, "[2]": {"settings": "cited from earlier work"}, "[3]": {"type": "in vivo, human"}, "[4]": {"type": "in vivo, human", "settings": "for glucuronide of the parent anthocyanin in saliva (selected ion chromatograms): five minute Rinse III saliva samples; for saliva samples with cyanidin-3 sambubioside glucuronides detected: Rinse III"}, "[5]": {"settings": "240 minute time point following 10% BRB gel application; cited from earlier work"}, "rat liver microsomes": {"system": "rat liver microsomes", "test": "Incubation of cyanidin-3 sambubioside with rat liver microsomes", "type": "in vitro ADME", "settings": "similar retention time and tandem mass spectra as in saliva"}, "[6]": {"test": "Detection of protocatechuic acid O-glucuronide", "type": "in vivo, human", "how_it_was_run": "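Donors rinsed vigorously with 15 ml augmented BRB rinse (10% final BRB) for 3 min. Saliva was collected at timed intervals, acidified with 5% final formic acid and stored at −80°C. Ion-trap LC-MS coupled to HPLC was tuned by infusing a synthetic PCAOG standard. The run used full scan, zoom scan and CID product-ion scan, and the 329.0>153.0 transition was monitored at 35% energy.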"}, "[7]": {"settings": "after ingestion of a 300 mg dose"}},
  "note": "Where two headings read alike, the source gives them in different places.",
  "data": [
    {"molecule": "O=C(O)c1ccc(O)c(O)c1", "note": "[PCA, protocatechuic acid]", "values": [
      {"measurement": "retention in saliva after rinsing", "setting": "[1]; BRB rinses", "value": "up to 4 hours"},
      {"measurement": "donors whose saliva contained detectable PCA", "setting": "[1]; Rinse I", "value": "2 of 10"},
      {"measurement": "donors whose saliva contained detectable PCA", "setting": "[1]; Rinse II", "value": "2 of 10"},
      {"measurement": "donors whose saliva contained detectable PCA", "setting": "[1]; Rinse III", "value": "6 of 10"}
    ]},
    {"molecule": "[H]/N=C(\\N/C(=N/[H])NCCCCCCNC(=N)NC(=N)Nc1ccc(Cl)cc1)Nc1ccc(Cl)cc1", "note": "[chlorhexidine gluconate]", "values": [
      {"measurement": "donors retaining appreciable functional β-glucosidase activity following rinsing", "setting": "β-glucosidase", "value": "10 of 11"},
      {"measurement": "decrease in β-glucosidase in saliva following rinsing (mean ± s.e.m)", "setting": "β-glucosidase; saliva 15 minutes after rinsing, n=11, p<0.001", "value": "69.43% ±7.24"},
      {"measurement": "mean peak plasma levels", "setting": "[2]; [7]", "value": 0.206, "unit": "µg/g"},
      {"measurement": "time of mean peak plasma levels", "setting": "[2]; [7]", "value": 30, "unit": "min"},
      {"measurement": "absorption from the gastrointestinal tract", "setting": "[2]", "value": "poorly absorbed"},
      {"measurement": "fraction retained in the oral cavity following rinsing", "setting": "[2]", "value": "~30", "unit": "%"},
      {"measurement": "persistence in human saliva after rinsing", "setting": "[2]", "value": "at least 12 hours"},
      {"measurement": "retention by local adsorption, then slowly released over time", "setting": "[2]", "value": "approximately 30%"}
    ]},
    {"molecule": "OC[C@H]1O[C@@H](Oc2cc3c(O)cc(O)cc3[o+]c2-c2ccc(O)c(O)c2)[C@H](O)[C@@H](O)[C@@H]1O", "note": "[cyanidin 3-glucoside]", "values": [
      {"measurement": "salivary BRB anthocyanin level, Rinse I relative to Rinse III", "setting": "[3]; in vivo", "value": "significantly higher"},
      {"measurement": "salivary anthocyanin level, Rinse II relative to Rinse I", "setting": "[3]; in vivo", "value": "significantly lower"},
      {"measurement": "glucuronide of the parent anthocyanin in saliva (selected ion chromatograms)", "setting": "[4]", "value": "did not reveal any novel peaks"}
    ]},
    {"molecule": "C[C@@H]1O[C@@H](OC[C@H]2O[C@@H](Oc3cc4c(O)cc(O)cc4[o+]c3-c3ccc(O)c(O)c3)[C@H](O)[C@@H](O)[C@@H]2O)[C@H](O)[C@H](O)[C@H]1O", "note": "[cyanidin 3-rutinoside]", "values": [
      {"measurement": "donors showing detectable rutinoside in saliva", "setting": "[3]; in vivo", "value": "10 out of 10"},
      {"measurement": "rutinoside levels in saliva (mean ± S.D.)", "setting": "[3]; in vivo", "value": "2287.12 ± 489.55", "unit": "µg/mL"},
      {"measurement": "salivary BRB anthocyanin level, Rinse I relative to Rinse III", "setting": "[3]; in vivo", "value": "significantly higher"},
      {"measurement": "donors retaining any salivary anthocyanins, including rutinoside", "setting": "[5]", "value": "3 out of 5"},
      {"measurement": "glucuronide of the parent anthocyanin in saliva (selected ion chromatograms)", "setting": "[4]", "value": "did not reveal any novel peaks"}
    ]},
    {"molecule": "OC[C@H]1O[C@@H](Oc2cc3c(O)cc(O)cc3[o+]c2-c2ccc(O)c(O)c2)[C@H](O[C@@H]2OC[C@@H](O)[C@H](O)[C@H]2O)[C@@H](O)[C@@H]1O.[Cl-]", "note": "[cyanidin 3-sambubioside]", "values": [
      {"measurement": "salivary BRB anthocyanin level, Rinse I relative to Rinse III", "setting": "[3]; in vivo", "value": "significantly higher"},
      {"measurement": "metabolite formation on incubation with rat liver microsomes", "setting": "rat liver microsomes", "value": "generated cyanidin-3 sambubioside glucuronides"}
    ]},
    {"molecule": "Oc1cc(O)c2cc(O)c(-c3ccc(O)c(O)c3)[o+]c2c1", "note": "[cyanidin]", "values": [
      {"measurement": "time by which salivary cyanidin levels were undetectable", "setting": "[3]; all samples from all rinses", "value": "≤ 60", "unit": "min"},
      {"measurement": "aglycone cyanidin in early saliva samples", "setting": "[3]; up to 5 minute post rinse, all three rinse groups, all donors", "value": "detectable levels"}
    ]},
    {"molecule": "cyanidin-3 sambubioside glucuronides", "values": [
      {"measurement": "saliva samples with cyanidin-3 sambubioside glucuronides detected", "setting": "[4]; 30 minute samples", "value": "3 of 6"},
      {"measurement": "saliva samples with cyanidin-3 sambubioside glucuronides detected", "setting": "[4]; five minute time point samples", "value": "6 of the 6"},
      {"measurement": "cyanidin 3-sambubioside glucuronides in saliva", "setting": "[4]; after the 30 minute post rinse samples", "value": "no cyanidin 3-sambubioside glucuronides were observed"}
    ]},
    {"molecule": "protocatechuic acid O-glucuronide [PCAOG]", "values": [
      {"measurement": "PCAOG peaks in later time point saliva samples", "setting": "[6]; 30, 60, 120 and 240 min after Rinse III, either donor", "value": "did not reveal any peaks"},
      {"measurement": "donors with PCAOG peak detected in saliva", "setting": "[6]; 5 min saliva sample after Rinse III", "value": "1 of the 2"}
    ]}
  ]
}
